# Hits are enriched below; roughly 2.1% of the tested compounds scored in any of these assays.
# ERp5 inh – inhibitors of ERp5-driven insulin aggregation, primary screen, biochemical, turbidity, absorbance 650 nm, single point; 90 min; 350,000 compounds, 0.05% hits; Protein disulfide-isomerase A6 (Homo sapiens), Q15084; AID 651711, 2012; inhibition, % at 9.99 µM;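 active means mean replicate inhibition above about 25%, with every replicate also reaching it, limit read from the data, passing the limit was not always enough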
# ARNT TACC3 PPI – disruptors of ARNT/TACC3 protein interaction, primary screen, biochemical, AlphaScreen, single concentration; AlphaScreen His-ARNT PAS-B/GST-TACC3 binding, luminescence; TACC3 fragment carries E629A point mutation; 390,000 compounds, 0.66% hits; inhibition, % at 9.99 µM;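 active means mean inhibition of replicates at least 50% and at least half of replicates each reaching 50%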;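 further: 0% = complete ARNT plus TACC3 wells and 100% = ARNT alone without TACC3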
# MLL AF4-AF9 inh – inhibitors of AF4 peptide binding to AF9, primary screen, biochemical, AlphaScreen, biotin-AF4 peptide, FLAG-AF9, single point | Protein AF-9 (Homo sapiens), P42568 | inhibition, % at 10 µM | 350,000 compounds, 0.47% hits | AID 651704, 2012;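 active means every replicate reaching a set inhibition limit, whatever the replicate mean, cut at about 25% in these data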;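 further: 0% = plate neutral control median and 100% = total signal loss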
# FN deposit inh – inhibitors of fibronectin matrix deposition, primary screen, AH1F cells, Alexa488-fibronectin fluorescence, plate reader. AH1F fibroblasts, overnight. inhibition, % at 12.6 µM. 350,000 compounds, 0.086% hits. AID 743247, 2014;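 active means mean inhibition across replicates of 30% or more, regardless of how many single replicates reach that level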;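 further: positive control wells lacked labelled fibronectin entirely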
#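 Material: AH1F fibroblast monolayer depositing Alexa488-labelled fibronectin into matrix / Amount: 10000 AH1F cells per well / Signal: fluorescence 485/525 nm / Medium: DMEM, 2% serum / Compound: single dose, pinned / Incubation: 1 h cell adhesion before compound, then overnight fibronectin incubation / Reagent: Alexa488-FN, 24 nM final / Read-out: inhibition of fibronectin deposition signal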
# PDI inh – inhibitors of human PDI, primary screen, biochemical, turbidity, single point, plate reader; 350,000 compounds, 0.052% hits; AID 588391, 2011; PDI insulin aggregation turbidity, A650, 90 min; inhibition, % at 10 µM;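 active means mean inhibition across replicates of 30% or more, whatever share of single replicates reach that level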
# Target sequence (P07237 whole entry, looked up): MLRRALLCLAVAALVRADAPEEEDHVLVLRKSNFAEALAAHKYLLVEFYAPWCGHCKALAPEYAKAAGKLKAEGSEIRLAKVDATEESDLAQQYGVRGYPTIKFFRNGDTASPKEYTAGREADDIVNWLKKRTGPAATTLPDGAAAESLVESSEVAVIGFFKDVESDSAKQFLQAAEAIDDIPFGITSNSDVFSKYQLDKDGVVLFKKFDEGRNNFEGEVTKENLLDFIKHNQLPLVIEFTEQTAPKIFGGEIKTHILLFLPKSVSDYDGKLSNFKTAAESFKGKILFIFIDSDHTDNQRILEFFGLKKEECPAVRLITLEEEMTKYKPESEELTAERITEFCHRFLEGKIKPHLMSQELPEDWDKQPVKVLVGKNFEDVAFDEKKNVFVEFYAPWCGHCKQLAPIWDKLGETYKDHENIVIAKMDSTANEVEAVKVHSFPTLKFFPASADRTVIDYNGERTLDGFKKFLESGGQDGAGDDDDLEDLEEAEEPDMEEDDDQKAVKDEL
# FGF22 binding – binders of human FGF22 protein, primary screen, FGF22 synaptogenesis inhibitor project, biophysical, thermal shift, single point | Fibroblast growth factor 22 (Homo sapiens), Q9HCT0 | recombinant FGF22 thermal shift, SYPRO orange fluorescence; percent of sucrose octasulfate shift, DMSO zero | activity (Tm shift, normalised), % at 9.99 µM | 340,000 compounds, 1.5% hits | AID 651658, 2012;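 active means mean Tm shift, scaled 0 neutral to 100 positive control, at about 1.3% or above, every replicate too, limit read from the data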
# An asterisk follows results filed as active; ? = inconclusive; nt = not tested or not shown.
SMILES,ERp5 inh,ARNT TACC3 PPI,MLL AF4-AF9 inh,FN deposit inh,PDI inh,FGF22 binding
Cc1ccc(C2=NCCn3c2c2ccc(C(F)(F)F)cc2[n+]3[O-])cc1,4,8,-1,-9,4,43*
COc1ccc2c3c([nH]c2c1)[C@H](CO)N(C(=O)c1cccnc1)CC31CCN(C(=O)NC(C)C)CC1,nt,nt,0,nt,nt,0
CC(NC(c1ccccc1)c1ccccc1)C(=O)N1CCCc2ccccc21 (stereo not given),nt,2,nt,6,-3,nt
O=C(NCCc1ccc(Cl)cc1)c1ccc(Br)s1,-2,-10,-3,-5,-3,0
Cn1ccc2c(-c3ccc(F)nc3)cc3c(c21)C1CCC3O1 (stereo not given),-3,nt,1,7,nt,0
Nc1ccccc1SC(CC(=O)c1ccccc1)c1cccc([N+](=O)[O-])c1 (stereo not given),5,nt,3,nt,56*,0
O=C(Nc1nnc(Cc2ccc(Cl)cc2)s1)C1CCCO1 (stereo not given),-9,2,-1,-4,-1,43*
COCCNC(=O)c1cc2sc3ccccc3c2s1,nt,-4,nt,-9,7,nt
O=C(CN1C(=O)CSC1=O)N1CCc2ccccc2C1,nt,30*,nt,nt,-3,nt
COc1ccc(S(=O)(=O)Nc2ccc3c(c2)CC(=O)N([C@H](C)CO)C[C@H](C)[C@@H](CN(C)S(=O)(=O)c2ccc(F)cc2)O3)cc1,nt,1,nt,nt,nt,0
CC(C(=O)Nc1ccccc1-c1ccccc1)N1CCN(C(=O)c2ccccc2)CC1 (stereo not given),3,6,1,-1,5,0
OC[C@H]1[C@H](c2ccc(-c3cccnc3)cc2)[C@@H]2CN(Cc3ccccn3)CCCCN12,0,13,-16,-5,nt,nt
CCOc1ccc(S(=O)(=O)NCCC(=O)OCC(=O)NC(=O)c2cccn2C)cc1,-14,-5,-10,0,3,44*
COCC#Cc1ccc2c(c1)O[C@H](CN(C)C(=O)C1CC1)[C@@H](C)CN([C@@H](C)CO)S2(=O)=O,5,2,-3,-17,nt,0
Cc1ccc(C(=O)COC(=O)c2ccc3c(c2)C(=O)N(c2cccc4ncccc24)C3=O)cc1,4,5,1,nt,10,0
CCOc1ccc(S(=O)(=O)Nc2cccc(C)c2)c2cccnc12,-2,-6,0,-2,-1,43*
Cc1ccc(NS(=O)(=O)c2ccc(C(=O)NCC3CCCO3)cc2)cc1 (stereo not given),1,14,-10,14,1,44*
CC1(OC(=O)c2cccs2)C(=O)C=C2C=C3CCCN3C=C2C1=O (stereo not given),nt,8.4*,nt,nt,-14,nt
O=c1cnnc(SCc2ccc([N+](=O)[O-])cc2)[nH]1,3,nt,-1,-7,8,43*
COc1ccc2c3c(n(C)c2c1)[C@@H](CO)NCC31CN(Cc2cc(-c3ccccc3)on2)C1,-9,nt,5,nt,nt,0
CN(C)CCCCCCNC(=O)[C@@H]1C[C@@H]2C(=O)N3CCC[C@H]3C(=O)N2[C@@H]1c1ccc(O)cc1,0,-19,29*,nt,nt,0
CC1=NN(c2cccc(C(=O)O)c2)C(=O)/C1=C\C=C/c1ccccc1,21,nt,-8,nt,5,43*
CN(c1ccccc1)S(=O)(=O)c1cccc(NC(=O)c2cc(=O)c3ccccc3o2)c1,1,-2,5,nt,-2,43*
C[C@H](CO)N1C[C@H](C)[C@@H](CN(C)C)Oc2ccc(NC(=O)Cn3cnnn3)cc2C1=O,-2,1,-2,nt,nt,0
COc1cc(C(CCN2CCOCC2)c2c(OC)cc(OC)c3c2OC(=O)CC3c2ccc(N(C)C)cc2)cc(OC)c1OC (stereo not given),-2,8,49*,4,3,0
SMILES,ERp5 inh,ARNT TACC3 PPI,MLL AF4-AF9 inh,FN deposit inh,PDI inh,FGF22 binding
COc1ccccc1N1CCN(/N=C/C=C/c2ccccc2[N+](=O)[O-])CC1,-3,27,48*,-1,7,0
CO[C@H]1CC[C@@H]2CCN(C)C(=O)[C@H](C)[C@@H](OC)CN(C)C(=O)c3cc(C#N)ccc3OC[C@H]1O2,1,-1,-6,1,nt,-1
O=C(CCn1nnc2ccccc21)N/N=C\Cc1ccccc1,2,nt,0,-16,1,43*
CCN(CC)CC(=O)Nc1c(C)cccc1C,1,nt,-8,-4,-18,0
COc1n[nH]c(C(=O)NCc2ccccc2)c1[N+](=O)[O-],2,-3,-3,7,0,0
CN(c1ccccc1)c1ccc(/C=C/[N+](=O)[O-])cc1,0,0,-5,4,3,0
O=C(COC(=O)C1CC(=O)N(Cc2ccccc2)C1)Nc1ccc([N+](=O)[O-])cc1Br (stereo not given),-11,nt,-2,9,7,43*
O=C(C[C@@H]1C[C@@H]2c3cc(NC(=O)C4CCC4)ccc3O[C@@H]2[C@H](CO)O1)NCc1cccnc1,-5,nt,-14,-5,nt,0
O=C(Nc1cccc(Cl)c1)N[C@@H]1CC[C@@H](CCNC(=O)C2CCCCC2)O[C@@H]1CO,1,-4,-1,-4,nt,0
Cc1cccc(-c2ncc(CN3CCN(CC(C)C)C(CCO)C3)cn2)c1 (stereo not given),1,-1,0,-3,-1,43*
C[C@@H]1CCCCO[C@@H](CN(C)CC2CC2)[C@H](C)CN([C@@H](C)CO)C(=O)c2cc(NC(=O)Nc3ccc4c(c3)OCO4)ccc2O1,12,2,?,5,nt,0
C[C@@H]1CN([C@H](C)CO)C(=O)c2cc(NC(=O)c3ccncc3)ccc2O[C@@H](C)CCCCO[C@H]1CN(C)C(=O)Nc1cccc2ccccc12,1,1,-1,nt,nt,0
